rCAG RNA binder = r(CAG) repeat RNA binding; TO-PRO-1 dye displacement fluorescence; inhibition, % at 3 µM; actives 1.3% (n = 370,000); AID 651821;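 active = inhibition above the plate cutoff, the mean of all test compounds on that plate plus 3 SD, cut at about 35% in these data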;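 also: higher means more dye released from RNA so lower well fluorescence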
ABHD4 inh = inhibitors of mouse ABHD4 | Q8VD66 | purified mABHD4, FP-Rh probe fluorescence polarization | inhibition, % at 8.92 µM | actives 0.54% (n = 370,000) | AID 720543;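 active = inhibition exceeding the mean over every tested compound plus 3 SD, cut at about 30% in these data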
Target sequence (Q8VD66 whole entry, looked up): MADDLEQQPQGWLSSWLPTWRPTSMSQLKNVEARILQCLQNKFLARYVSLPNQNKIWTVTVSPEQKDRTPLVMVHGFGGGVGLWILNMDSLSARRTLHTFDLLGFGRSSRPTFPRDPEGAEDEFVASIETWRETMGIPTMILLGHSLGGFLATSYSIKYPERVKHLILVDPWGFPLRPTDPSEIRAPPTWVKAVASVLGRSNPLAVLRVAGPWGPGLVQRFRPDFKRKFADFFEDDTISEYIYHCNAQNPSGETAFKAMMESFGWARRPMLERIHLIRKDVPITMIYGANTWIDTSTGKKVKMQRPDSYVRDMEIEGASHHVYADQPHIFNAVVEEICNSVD
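Doses – 8.92 µM, single dose · Material – wild-type mouse ABHD4 protein · Replication – single well per compound (singlicate) · Measure – percent inhibition of probe binding, normalized to plate controls · Schedule – 45 min compound pre-incubation plus 60 min probe step, 25 °C · Detection – fluorescence polarization with parallel and perpendicular emission, 525/598 nm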
SIAE primary = blocks human sialic acid acetylesterase; Q9HAT2; SIAE FP-Rh probe binding, fluorescence polarization; inhibition, % at 9.66 µM; actives 0.69% (n = 370,000); AID 1053197;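 active = inhibition above a cutoff: mean of compounds within the control limits plus 3 SD of those, cut at about 17% in these data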
PRMT1 inh = inhibitors of human PRMT1. Q99873. recombinant PRMT1, activity-based probe fluorescence polarization. inhibition, % at 2.79 µM. actives 1.3% (n = 370,000). AID 652257;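 active = inhibition above about 21% made by adding two undisclosed values, limit read from the data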
Target sequence (Q99873 whole entry, looked up): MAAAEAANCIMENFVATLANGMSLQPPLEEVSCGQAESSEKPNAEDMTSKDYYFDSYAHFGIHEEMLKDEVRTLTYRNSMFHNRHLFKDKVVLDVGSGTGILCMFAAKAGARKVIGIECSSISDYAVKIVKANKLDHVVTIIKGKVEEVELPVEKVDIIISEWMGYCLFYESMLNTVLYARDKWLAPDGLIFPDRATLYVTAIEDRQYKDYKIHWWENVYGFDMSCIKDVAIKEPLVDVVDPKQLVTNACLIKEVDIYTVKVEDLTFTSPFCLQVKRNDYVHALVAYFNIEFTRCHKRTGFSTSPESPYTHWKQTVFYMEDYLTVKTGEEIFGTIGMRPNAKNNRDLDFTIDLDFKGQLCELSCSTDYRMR
HTRA1 inhibitor = blocks human HTRA1 serine peptidase; Q92743; recombinant HTRA1, FP-rhodamine activity-based probe, fluorescence polarization; inhibition, % at 5.96 µM; actives 0.5% (n = 340,000); in the data active = inhibition above about 36%
TCR CD3 inh = human TCR-CD3 binding inhibition; inhibition, % at 9.4 µM; TAMRA-labeled TCR probe fluorescence, biochemical; AID 651800; actives 0.37% (n = 360,000); in the data active = inhibition above about 19%;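 also: recombinant mutant TCR 2C K166C tagged with TAMRA read by polarization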
PRMT1 confirm = confirmation of human PRMT1 inhibitors. AID 687036. actives 42% (n = 3,300). recombinant His-PRMT1, activity-based probe fluorescence polarization. inhibition, % at 2.79 µM. shares compounds with PRMT1 inh;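 active = mean inhibition across replicates above the hit cutoff derived for the earlier primary screen, cut at about 22% in these data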
Large screens that a line does not name were inactive (follow-up assays come after a bar, where shown). An excerpt weighted towards active compounds, which were near 3.5% of everything screened.

Cn1c(SSc2ccc(-c3cccnc3)n2C)ccc1-c1cccnc1	PRMT1 inh 68.9 | PRMT1 confirm 77.2
CCOC(=O)C1CCCN(S(=O)(=O)c2cc3c(cc2Cl)NC(=O)CO3)C1 (stereo not drawn)	PRMT1 inh 34 | PRMT1 confirm inactive
CCN1/C(=C\C(=S)Nc2ccccc2)Sc2ccccc21	PRMT1 inh 71.0 | PRMT1 confirm inactive
Cc1snc(SCC(=O)c2ccc([N+](=O)[O-])cc2)c1C#N	PRMT1 inh 46.5 | PRMT1 confirm 53.1
CCOC(=O)C1CCN(C(=O)C(C)(C)NC(=O)Nc2ccc3c(c2)CCC3)CC1	none (no result: rCAG RNA binder, HTRA1 inhibitor, TCR CD3 inh)
O=C1CC(NCc2ccncc2)C(=O)N1c1ccccc1 (stereo not drawn)	none
Cc1ccc(C(CC(=O)c2ccco2)SCCO)cc1 (stereo not drawn)	PRMT1 inh 27.6 | PRMT1 confirm 32.1
O=C(Nc1cccc(S(=O)(=O)Nc2ccccc2F)c1)c1ccc2ccccc2n1	PRMT1 inh 43.1 | PRMT1 confirm inactive
CC(C)(C)OC(=O)NCc1ccccc1/C=C/S(=O)(=O)NCCc1ccccc1	none (no result: HTRA1 inhibitor, TCR CD3 inh)
C#CC1(O)C2C=C(OC)C(=O)C1C(c1ccccc1)C2C (stereo not drawn)	none (no result: HTRA1 inhibitor, TCR CD3 inh)
Cc1cccc(S(=O)(=O)C(C#N)c2nc3ccccc3nc2N2CC(C)OC(C)C2)c1 (stereo not drawn)	none
COc1cccc(Cn2cnc(-c3ccccc3OC)c2-c2ccco2)c1	PRMT1 inh 31.9 (no result: HTRA1 inhibitor) | PRMT1 confirm inactive
Cc1nc2sc(C(=O)O)c(N)c2c2c1COC(C)(C)C2	none
CC(C)CNC(=O)OCc1cn(Cc2ccccc2Cl)nn1	none (no result: HTRA1 inhibitor, TCR CD3 inh)
Cc1cc(NC(=O)/C=C\C(=O)O)c([N+](=O)[O-])cc1C	PRMT1 inh 46.7 | PRMT1 confirm inactive
CC(=O)N1CCc2cc(Br)c(S(=O)(=O)NCc3ccc(Cl)cc3)cc21	none (no result: HTRA1 inhibitor, TCR CD3 inh)
N#Cc1ccc(CSc2nc3sc4c(c3c(=O)n2-c2ccc(Br)cc2)CCCC4)cc1	none (no result: HTRA1 inhibitor, TCR CD3 inh)
CCOc1ccc(N=Nc2ccc(O)c3ncccc23)cc1	none
O=C(CCNc1ccc(Br)cc1)c1cccc([N+](=O)[O-])c1	PRMT1 inh 28.3 | PRMT1 confirm 23.1
CC(=O)c1ccc(N/C=C\C(=O)c2ccc(C)cc2)cc1	none
CCCCNC(=O)C[C@H]1C[C@@]2(C(=O)OC)C(=C[C@H](C(C)C)O[C@@H]2C2CC2)N(CCc2ccc(OC)c(OC)c2)C1=O	none (no result: HTRA1 inhibitor, TCR CD3 inh)
NC(CSS(=O)(=O)O)=NCCC12CC3CC(CC(O)(C3)C1)C2	PRMT1 inh 40.9 | PRMT1 confirm 43.6
O=C(CC(=O)c1ccccc1)Nc1cccc([N+](=O)[O-])c1	none
S=c1cnc2ccccc2[nH]1	PRMT1 inh 40.4 | PRMT1 confirm inactive
Cc1ccc(/C(C#N)=C\c2ccc(N3CCOCC3)o2)cc1	PRMT1 inh 27 | PRMT1 confirm inactive
CCOc1ccc(NC(=O)c2cc(SC)ccc2Cl)cc1	none
Cc1ccc(/C=C/C(=O)Nc2nn[nH]n2)o1	PRMT1 inh 36 | PRMT1 confirm 55
O=C(CC(Nc1ccccc1Cl)C(=O)O)c1ccccc1 (stereo not drawn)	PRMT1 inh 31 | PRMT1 confirm inactive
COc1ccccc1NC(CC(=O)c1ccccc1)C(=O)OCC(=O)c1ccc(F)cc1 (stereo not drawn)	PRMT1 inh 35 | PRMT1 confirm inactive
Cc1cccc2c1CC(C)(C)N/C2=C\C(N)=O	PRMT1 inh 45.3 | PRMT1 confirm 44.5
Cc1[nH]n(-c2ccccc2)c(=O)c1N=Nc1ccc2c(c1)OCCO2	none
COC(=O)C(NNc1ccccc1C)(NC(=O)c1ccc(F)cc1)C(F)(F)F (stereo not drawn)	PRMT1 inh 49.7 | PRMT1 confirm inactive
COCCCN(C(=O)c1cc(-c2ccco2)nc2ccccc12)c1c(N)n(Cc2ccccc2)c(=O)[nH]c1=O	PRMT1 inh 47 | PRMT1 confirm inactive
O=c1[nH]c(-[n+]2ccccc2)c(/C=N/N=C(\[O-])c2ccccc2)s1	none
CCOC(=O)CC(=O)CSc1nc(-c2cccnc2)ccc1C#N	PRMT1 inh 55.9 | PRMT1 confirm inactive
CCOC(=O)C1CCCN(C2CC(=O)N(c3ccc(C)c(C)c3)C2=O)C1 (stereo not drawn)	PRMT1 inh 46 | PRMT1 confirm inactive
O=C1CCC(CNc2ccccc2)N1c1ccccc1 (stereo not drawn)	none (no result: rCAG RNA binder, HTRA1 inhibitor, TCR CD3 inh)
Cc1ccc(S(=O)(=O)NN=CC=CC=NNS(=O)(=O)c2ccc(C)cc2)cc1	PRMT1 inh 39.2 | PRMT1 confirm 44.1
CCC1CCCCN1S(=O)(=O)c1ccc(NC(=O)c2nc(S(C)(=O)=O)ncc2Cl)cc1 (stereo not drawn)	PRMT1 inh 50 | PRMT1 confirm 47
CCn1cc(C(=O)N2CCn3c(nc4ccccc43)C2)c(=O)c2ccc(C)nc21	PRMT1 inh 30.9 | PRMT1 confirm inactive
CC(OC(=O)/C(C#N)=C/c1ccc(N(C)C)cc1)C(=O)N(C)c1ccccc1 (stereo not drawn)	none
C[C@H]1CCCN1c1ccc2c(c1)OCCCN(C1CC1)S2(=O)=O	none (no result: HTRA1 inhibitor, TCR CD3 inh)
O=C(Nc1ccc(F)cc1)OCc1cn(Cc2ccc(F)c(F)c2)nn1	none (no result: HTRA1 inhibitor, TCR CD3 inh)
COc1ccc2ccccc2c1C(=O)/C=C\c1ccoc1	PRMT1 inh 33.1 | PRMT1 confirm inactive
N#CC1=C(N)NC(=S)C(C(N)=O)C1c1ccc([N+](=O)[O-])cc1 (stereo not drawn)	PRMT1 inh 67 | PRMT1 confirm inactive
O=C(Nc1cc(C(F)(F)F)ccc1Cl)C(Sc1n[nH]c(=O)[nH]c1=O)c1ccccc1 (stereo not drawn)	none
CN(C)CCCNc1ncnc2scc(-c3ccccc3)c12	none
COC(=O)CCC1NC(=O)C(Cc2c[nH]c3ccccc23)NC(=O)C2CC(=O)OC(C)C(NC(=O)C(C)NC(=O)C3CCCN3C(=O)C3CCCN3C(=O)C(C)NC(C)=O)C(=O)NC(CC(C)C)C(=O)NC(CCCCNC(=O)CCC(C(=O)NC(Cc3ccc(O)cc3)C(=O)O)NC1=O)C(=O)NC(Cc1c[nH]c3ccccc13)C(=O)N1CCCC1C(=O)NC(CO)C(=O)N2 (stereo not drawn)	none (no result: HTRA1 inhibitor, TCR CD3 inh)
Cc1csc(Nc2cccc3ccccc23)n1	none
Cc1ccc(NC(=O)CSc2nc(N)cc(=O)[nH]2)cc1S(=O)(=O)N1CCCCC1	PRMT1 inh 44 | PRMT1 confirm inactive
CC(C)C1C(=O)N(Cc2cn(CCC3OCCCO3)nn2)CCS(=O)(=O)N1Cc1ccc(-c2ccc(F)nc2)cc1 (stereo not drawn)	none
